Test results reported in ChEMBL document CHEMBL1152522, “RCAI-37, 56, 59, 60, 92, 101, and 102, cyclitol and carbasugar analogs of KRN7000: their synthesis and bioactivity for mouse lymphocytes to produce Th1-biased cytokines” (2009).
Activity calls are given as the source filed them. The rule behind the calls is not given here.

How the values were obtained:
Mus musculus [1] = assay: Immunostimulatory activity in C57BL/6 mouse assessed as increase in serum IFN-gamma production at 10 ug/mL, iv after 36 hrs post-injection by ELISA; format: functional, organism-based
Outline: (§1)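 C57BL/6 mice, 8–16 wk old, kept specific pathogen-free. Glycolipid stock (1.0 mg/mL in DMSO) diluted to 10 µg/mL in Dulbecco's PBS just before dosing; 200 µL given iv. Retro-orbital heparinized blood taken at 3, 6, 12, 24, 36, 48 and 60 h for plasma. IFN-γ measured by ELISA; IL-4 and IL-12p70 by cytometric bead array. Mean ± SD of 3 mice; experiment repeated three times.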

Mus musculus [2] = assay: Immunostimulatory activity in C57BL/6 mouse assessed as increase in serum IL-12p70 production at 10 ug/mL, iv after 6 hrs post-injection by cytometric bead array method; format: functional, organism-based; outline: as §1
Mus musculus [3] = assay: Ratio of KRN700 to compound activity for increase in serum IL4 production in C57BL/6 mouse at 10 ug/mL, iv after 3 to 24 hrs post-injection by cytometric bead array method; format: functional
PBMC = assay: Immunostimulatory activity in human PBMC assessed as increase in IFN-gamma production by ELISA; format: functional, cell-based
Mus musculus [4] = assay: Immunostimulatory activity in C57BL/6 mouse assessed as increase in serum IFN-gamma production at 10 ug/mL, iv after 24 hrs post-injection by ELISA; format: functional, organism-based; outline: as §1
Mus musculus [5] = assay: Immunostimulatory activity in C57BL/6 mouse assessed as increase in serum IL-12p70 production at 10 ug/mL, iv after 3 hrs post-injection by cytometric bead array method; format: functional, organism-based; outline: as §1
Mus musculus [6] = assay: Immunostimulatory activity in C57BL/6 mouse assessed as increase in serum IFN-gamma production at 10 ug/mL, iv after 10 to 60 hrs post-injection by ELISA; format: functional, organism-based; outline: as §1
Mus musculus [7] = assay: Immunostimulatory activity in C57BL/6 mouse assessed as increase in serum IL4 production at 10 ug/mL, iv after 3 to 24 hrs post-injection by cytometric bead array method; format: functional, organism-based; outline: as §1
Mus musculus [8] = assay: Immunostimulatory activity in C57BL/6 mouse assessed as increase in serum IL-12p70 production at 10 ug/mL, iv after 3 to 24 hrs post-injection by cytometric bead array method; format: functional, organism-based; outline: as §1
Mus musculus [9] = assay: Immunostimulatory activity in C57BL/6 mouse assessed as mild increase in serum IFN-gamma production at 10 ug/mL, iv after 10 to 60 hrs post-injection by ELISA; format: functional, organism-based; outline: as §1

## CCCCCCCCCCCCCCCCCCCCCCCCCC(=O)N[C@@H](CO[C@H]1C[C@H](CO)[C@H](O)[C@H](O)[C@H]1O)[C@H](O)[C@H](O)CCCCCCCCCCCCCC
Mus musculus [1]
  Activity: Active
Mus musculus [2]
  Activity: Active
Mus musculus [3]
  Ratio: 0.5
PBMC
  Activity: Active
Mus musculus [4]
  Activity: Active
Mus musculus [5]
  Activity: Active

## CCCCCCCCCCCCCCCCCCCCCCCCCC(=O)N[C@@H](CO[C@@H]1[C@H](O)[C@@H](O)[C@@H](O)[C@@H](O)[C@@H]1O)[C@H](O)[C@H](O)CCCCCCCCCCCCCC
Mus musculus [6]
  Activity: inactive
Mus musculus [7]
  Activity: inactive
Mus musculus [8]
  Activity: inactive

## C[C@H]1O[C@H](O)[C@H](O)[C@@H](O)[C@H]1O
Mus musculus [6]
  Activity: Active

## CCCCCCCCCCCCCCCCCCCCCCCCCC(=O)N[C@@H](CO[C@H]1C[C@H](COC)[C@H](O)[C@H](O)[C@H]1O)[C@H](O)[C@H](O)CCCCCCCCCCCCCC
Mus musculus [9]
  Activity: Active

## CCCCCCCCCCCCCCCCCCCCCCCCCC(=O)N[C@@H](CO[C@H]1C[C@H](O)[C@H](O)[C@H](O)[C@H]1O)[C@H](O)[C@H](O)CCCCCCCCCCCCCC
PBMC
  Activity: Active
Mus musculus [6]
  Activity: Active
Mus musculus [7]
  Activity: Active

## CCCCCCCCCCCCCCCCCCCCCCCCCC(=O)N[C@@H](CO[C@@H]1[C@H](O)[C@@H](O)[C@H](O)[C@@H](O)[C@@H]1O)[C@H](O)[C@H](O)CCCCCCCCCCCCCC
Mus musculus [6]
  Activity: inactive
Mus musculus [7]
  Activity: inactive
Mus musculus [8]
  Activity: inactive

## CCCCCCCCCCCCCCCCCCCCCCCCCC(=O)N[C@@H](CO[C@H]1C[C@H](OC)[C@H](O)[C@H](O)[C@H]1O)[C@H](O)[C@H](O)CCCCCCCCCCCCCC
Mus musculus [6]
  Activity: Active
Mus musculus [7]
  Activity: Active

## CCCCCCCCCCCCCCCCCCCCCCCCCC(=O)N[C@@H](CO[C@H]1C[C@H](C)[C@H](O)[C@H](O)[C@H]1O)[C@H](O)[C@H](O)CCCCCCCCCCCCCC
Mus musculus [9]
  Activity: Active
